ChEMBL document CHEMBL2029304, “Synthesis and SAR of tetrahydroisoquinolines as Rev-erbα agonists” (Bioorg Med Chem Lett, 2012)

What was measured:
[1] = target: T1, Nuclear receptor subfamily 1 group D member 1 (Homo sapiens) (UniProt P20393); assay: Agonist activity at Rev-erbalpha assessed as repression of transcription at 10 uM by luciferase-reporter gene assay relative to control; assay type: functional
T1 sequence (whole entry): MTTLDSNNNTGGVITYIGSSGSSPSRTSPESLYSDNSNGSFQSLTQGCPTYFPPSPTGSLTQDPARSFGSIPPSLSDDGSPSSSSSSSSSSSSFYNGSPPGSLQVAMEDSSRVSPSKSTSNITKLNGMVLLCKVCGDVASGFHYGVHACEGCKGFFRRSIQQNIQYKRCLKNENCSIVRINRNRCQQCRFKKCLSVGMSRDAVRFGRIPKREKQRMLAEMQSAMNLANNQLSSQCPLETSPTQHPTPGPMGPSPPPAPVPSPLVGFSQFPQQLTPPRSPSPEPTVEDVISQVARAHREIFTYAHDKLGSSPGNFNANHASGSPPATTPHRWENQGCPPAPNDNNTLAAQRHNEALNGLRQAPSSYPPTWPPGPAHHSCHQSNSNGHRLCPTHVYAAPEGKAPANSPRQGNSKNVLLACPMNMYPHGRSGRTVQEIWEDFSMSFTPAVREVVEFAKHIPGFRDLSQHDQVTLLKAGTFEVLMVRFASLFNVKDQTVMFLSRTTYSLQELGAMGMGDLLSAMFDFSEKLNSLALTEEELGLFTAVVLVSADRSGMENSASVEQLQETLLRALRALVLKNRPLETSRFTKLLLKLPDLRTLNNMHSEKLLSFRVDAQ
Outline: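 Cells co-transfected with a full-length Rev-erbα expression plasmid and a luciferase reporter driven by the Bmal1 promoter. Compounds were screened at 1 μM and 10 μM for repression of Bmal1-driven transcription. The value is the fold change in luciferase signal relative to the DMSO control at 10 μM compound, where 1.0 means no repression.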

[2] = target: T2, Nuclear receptor subfamily 1 group D member 1 (Homo sapiens, UniProt P20393); assay: Agonist activity at Rev-erbalpha assessed as repression of transcription by luciferase-reporter gene assay; assay type: functional
T2 sequence (P20393 whole entry): T1 sequence (whole entry)
Outline: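 Cells co-transfected with a full-length Rev-erbα expression plasmid and a luciferase reporter driven by the Bmal1 promoter; repression of Bmal1 transcription read by luciferase. Compounds first tested at 1 μM and 10 μM, value given as fold change versus DMSO control at 10 μM (1.0 = no repression). Active compounds then titrated in an eleven-point dose response to give EC50.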

[3] = Half life in Sprague-Dawley rat at 1 mg/kg, iv and 2 mg/kg, po by LC-MS/MS analysis; assay type: ADME, organism-based; conditions: in vivo
Outline: (§1)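 Male/female unspecified Sprague-Dawley rats, n = 3; single 1 mg/kg i.v. dose and 2 mg/kg oral gavage dose. Blood sampled at 5, 15, 30 min, 1, 2, 4, 6, 8 h into EDTA tubes, plasma by centrifugation, proteins precipitated with acetonitrile, drug measured by LC-MS/MS. Noncompartmental analysis gave t1/2, clearance, Vd, AUC, Cmax and oral bioavailability.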

[4] = test system: Rattus norvegicus; assay: Oral bioavailability in Sprague-Dawley rat at 2 mg/kg by LC-MS/MS analysis; assay type: ADME, organism-based; conditions: in vivo; outline: as §1
[5] = test system: Rattus norvegicus; assay: Volume of distribution in Sprague-Dawley rat at 1 mg/kg, iv and 2 mg/kg, po by LC-MS/MS analysis; assay type: ADME, organism-based; conditions: in vivo; outline: as §1
[6] = target: T2, Nuclear receptor subfamily 1 group D member 1; assay: Agonist activity at Rev-erbalpha assessed as NCoR recruitment by FRET assay; assay type: functional
[7] = test system: Brain; assay: Brain penetration in C57Bl6 mouse at 10 mg/kg, ip after 2 hrs by LC-MS/MS analysis; assay type: ADME, organism-based; parameters: dose 10 mg/kg, route intraperitoneal; conditions: in vivo
Outline: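 C57Bl6 mice (n = 3), single 10 mg/kg intraperitoneal dose; blood and brain collected at 2 h, plasma frozen at −80°C. Plasma and brain mixed with acetonitrile (1:5 v:v or w:v), brain probe-sonicated, drug measured by LC-MS/MS against plasma or blank-brain-matrix standards; brain penetration as brain/plasma level percentage.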

Row | Compound | fold change (FC) [1] | EC50 [2] [nM] | further results
1 | CCOC(=O)C1Cc2ccccc2CN1C(=O)c1cccc2cccnc12 (stereo unspecified) | 0.64 |  | 
2 | CCOC(=O)C1Cc2ccccc2CN1Cc1cccc2ccccc12 (stereo unspecified) | 1 |  | 
3 | CCOC(=O)C1Cc2ccccc2CN1C(=O)c1cccc2oc(C)cc12 (stereo unspecified) | 0.51 | > 3000 | 
4 | CCCOc1ccc(OCC2Cc3ccccc3CN2C(=O)c2cccc3ccccc23)cc1 (stereo unspecified) | 0.45 | 77 | 
5 | CN(C)c1cccc(OCC2Cc3ccccc3CN2C(=O)c2cccc3ccccc23)c1 (stereo unspecified) | 0.3 | 780 | 
6 | O=C(c1cccc2ccccc12)N1Cc2ccccc2CC1COc1ccc(OC(F)(F)F)cc1 (stereo unspecified) | 0.4 | 600 | 
7 | COc1ccc(OCC2Cc3ccccc3CN2C(=O)c2cccc3ccccc23)cc1 (stereo unspecified) | 0.38 | 120 | 
8 | CCOC(=O)C1Cc2ccccc2CN1S(=O)(=O)c1ccc(C)cc1 (stereo unspecified) | 0.51 | 1100 | 
9 | O=C(c1cccc2ccccc12)N1Cc2ccccc2CC1COc1ccc(-c2ccccc2)cc1 (stereo unspecified) | 0.4 | 650 | 
10 | CCOC(=O)C1Cc2ccccc2CN1Cc1ccc(C(F)(F)F)nc1 (stereo unspecified) | 1 |  | 
11 | CCOc1ccc(OCC2Cc3ccccc3CN2C(=O)c2cccc3ccccc23)cc1 (stereo unspecified) | 0.35 | 97 | 
12 | NCC1Cc2ccccc2CN1C(=O)c1cccc2ccccc12 (stereo unspecified) | 0.74 |  | 
13 | O=C(c1cccc2ccccc12)N1Cc2ccccc2CC1COc1ccc(-n2cncn2)cc1 (stereo unspecified) | 0.35 | 120 | 
14 | CCOC(=O)C1Cc2ccccc2CN1C(=O)Oc1cccc(C(F)(F)F)c1 (stereo unspecified) | 1 |  | 
15 | O=C(c1cccc2ccccc12)N1Cc2ccccc2CC1COCc1ccccc1 (stereo unspecified) | 0.41 | 650 | half-life [3]: 1.9 h; F [4]: 0%; Vd [5]: 3.8 L/kg
16 | O=C(NCc1ccccc1)C1Cc2ccccc2CN1C(=O)c1cccc2ccccc12 (stereo unspecified) | 0.55 | > 3000 | 
17 | COc1ccc(OCC2Cc3ccccc3CN2C(=O)c2cccc3ccccc23)cc1OC (stereo unspecified) | 0.55 | 330 | 
18 | O=C(c1cccc2ccccc12)N1Cc2ccccc2CC1COc1ccc(F)cc1F (stereo unspecified) | 0.45 | 710 | 
19 | O=C(O)C1Cc2ccccc2CN1C(=O)c1cccc2ccccc12 (stereo unspecified) | 0.67 |  | 
20 | CCOC(=O)C1Cc2ccccc2CN1S(=O)(=O)c1cccc(Br)c1 (stereo unspecified) | 0.75 |  | 
21 | COc1cccc(OCC2Cc3ccccc3CN2C(=O)c2cccc3ccccc23)c1 (stereo unspecified) | 0.45 | 620 | 
22 | CCOC(=O)C1Cc2ccccc2CN1C(=O)C1COc2ccccc2O1 (stereo unspecified) | 0.81 |  | 
23 | CCOC(=O)C1Cc2ccccc2CN1C(=O)c1ccccc1Cl (stereo unspecified) | 0.78 |  | 
24 | CCOC(=O)C1Cc2ccccc2CN1C(=O)Nc1cccc2ccccc12 (stereo unspecified) | 1 |  | 
25 | O=C(c1cccc2ccccc12)N1Cc2ccccc2CC1CNS(=O)(=O)c1ccccc1 (stereo unspecified) | 0.4 |  | 
26 | O=C(c1cccc2ccccc12)N1Cc2ccccc2CC1CO (stereo unspecified) | 0.71 |  | 

Row | Compound | fold change (FC) [1] | EC50 [2] [nM] | further results
27 | CCOC(=O)C1Cc2ccccc2CN1Cc1nc2ccccc2s1 (stereo unspecified) | 0.95 |  | 
28 | O=C(c1cccc2ccccc12)N1Cc2ccccc2CC1COc1ccccc1 (stereo unspecified) | 0.37 | 840 | 
29 | COc1ccccc1OCC1Cc2ccccc2CN1C(=O)c1cccc2ccccc12 (stereo unspecified) | 0.4 | 2000 | 
30 | CCOC(=O)C1Cc2ccccc2CN1C(=O)Nc1ccccc1 (stereo unspecified) | 1.5 |  | 
31 | CCOC(=O)C1Cc2ccccc2CN1C(=O)Oc1ccccc1 (stereo unspecified) | 1 |  | 
32 | CC(C)(C)OC(=O)CN(Cc1ccc(Cl)cc1)Cc1ccc([N+](=O)[O-])s1 [GSK-4112] | 0.82 | 2300 | half-life [3]: 0.4 h; EC50 [6]: 400 nM; Drug uptake [7]: 140%; F [4]: 0%; Vd [5]: 9.9 L/kg
33 | CCOC(=O)C1Cc2ccccc2CN1C(=O)c1cccc2c1CCCC2 (stereo unspecified) | 0.53 | 2100 | 
34 | CCOC(=O)C1Cc2ccccc2CN1C(=O)c1cccc2ccccc12 (stereo unspecified) | 0.41 | 2500 | 
35 | NC(=O)C1Cc2ccccc2CN1C(=O)c1cccc2ccccc12 (stereo unspecified) | 0.61 |  | 
36 | CCOC(=O)C1Cc2ccccc2CN1S(=O)(=O)c1cccc2ccccc12 (stereo unspecified) | 0.5 | 1700 | 
37 | CCOC(=O)C1Cc2ccccc2CN1Cc1ccc([N+](=O)[O-])s1 (stereo unspecified) | 0.78 |  | 
38 | O=C(NCC1Cc2ccccc2CN1C(=O)c1cccc2ccccc12)OCc1ccccc1 (stereo unspecified) | 0.53 |  | 
39 | CC(C)(C)Oc1ccc(OCC2Cc3ccccc3CN2C(=O)c2cccc3ccccc23)cc1 (stereo unspecified) | 0.5 | 140 | 
40 | O=C(Nc1ccccc1)C1Cc2ccccc2CN1C(=O)c1cccc2ccccc12 (stereo unspecified) | 0.59 |  | 
41 | CCOC(=O)C1Cc2ccccc2CN1Cc1ccc([N+](=O)[O-])o1 (stereo unspecified) | 0.9 |  | 
42 | CCOC(=O)C1Cc2ccccc2CN1C(=O)c1ccccc1 (stereo unspecified) | 0.97 |  | 
43 | O=C(c1cccc2ccccc12)N1Cc2ccccc2CC1COc1ccc(F)cc1 (stereo unspecified) | 0.43 | 800 | 
44 | CCOC(=O)C1Cc2ccccc2CN1C(=O)c1ccno1 (stereo unspecified) | 1 |  | 
45 | CCOC(=O)C1Cc2ccccc2CN1C(=O)C1CCCc2ccccc21 (stereo unspecified) | 0.73 |  | 
46 | CC(=O)OCC1Cc2ccccc2CN1C(=O)c1cccc2ccccc12 (stereo unspecified) | 0.65 |  | 
47 | CCOC(=O)C1Cc2ccccc2CN1Cc1ccc(C(=O)O)s1 (stereo unspecified) | 1 |  | 
48 | O=C(c1cccc2ccccc12)N1Cc2ccccc2CC1COc1cccc2ccccc12 (stereo unspecified) | 0.41 | 1200 | 
49 | O=C(c1cccc2ccccc12)N1Cc2ccccc2CC1CNCc1ccccc1 (stereo unspecified) | 0.43 | > 3000 | half-life [3]: 1.7 h; F [4]: 0%; Vd [5]: 3.8 L/kg
50 | CCOC(=O)C1Cc2ccccc2CN1C(=O)Oc1ccc(Cl)cc1 (stereo unspecified) | 1.3 |  | 
51 | CCOC(=O)C1Cc2ccccc2CN1C(=O)c1cccc(Br)c1 (stereo unspecified) | 0.97 |  | 
